Compounds with a hit are over-represented: about 2.6% of the library has one in this group of screens.
S100A4 inh HTS – blocks human S100A4 binding to myosin IIA peptide. S100A4/TAMRA-MyoIIA peptide fluorescence polarization. inhibition, % at 10.7 µM. P26447. AID 652163. 360,000 compounds, 0.14% hits;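 active means mean inhibition of at least 70% across replicates, with every replicate also reaching that level; inconclusive means mean inhibition reaches 70% but some replicates fall short; inactive means mean inhibition below 70%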
Target sequence (P26447 whole entry, looked up): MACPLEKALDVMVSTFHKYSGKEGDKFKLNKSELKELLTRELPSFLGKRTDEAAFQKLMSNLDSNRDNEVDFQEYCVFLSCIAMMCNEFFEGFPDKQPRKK
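Material: S100A4 monomer (human). Medium: Calcium-containing HEPES buffer, pH 7.2. Probe or stimulus: labelled myosin peptide probe, 5 nM. Compound dosing: one concentration per compound. Timing: polarization read 5 min after assay mix addition, stable 5–60 min. Benchmarks: DMSO as neutral control, TFP as positive control.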
Vif inh – HIV Vif inhibition; HEK293T cells, Vif self-association by quenched fluorescence, imaging, 24 h; inhibition, % at 7.49 µM; 340,000 compounds, 0.35% hits; AID 602346; in the data active means inhibition above about 50%, passing the limit was not always enough; inconclusive means no clear call, values can overlap the other calls; inactive means below about 31%
miR-122 sensor – inhibitors of miR-122 in Huh7 cells. Huh7 miR-122 Renilla luciferase sensor, 48 h; neutral wells = 0, positive control = 100. activation (reporter increase), % at 12.5 µM. 340,000 compounds, 0.3% hits. AID 602342;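 active means mean replicate activation score at least 90 and every replicate individually at or above 90; inconclusive means only one of the two criteria met; inactive means neither criterion met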;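 further: higher luciferase means less miR-122 activity so hits act as miR-122 inhibitors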
FN deposition inh – fibronectin deposition inhibition; AH1F fibroblasts, Alexa488-fibronectin deposition fluorescence, overnight; inhibition, % at 12.6 µM; 350,000 compounds, 0.086% hits;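 active means mean inhibition across replicates of 30% or more, regardless of how many single replicates reach that level; inconclusive means mean under 30% yet at least half of replicates reach 30%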;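 further: positive control wells lacked labelled fibronectin entirely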
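Assay system: AH1F fibroblasts assembling fluorescent fibronectin matrix; Amount: 10000 AH1F cells per well; Buffer or medium: DMEM, 2% serum; Probe or stimulus: Alexa488-fibronectin, 24 nM final in well; Doses: single compound dose, delivered by pin transfer; Incubation: 1 h adhesion, overnight exposure; Measured by: fluorescence 485/525 nm; Read-out: fibronectin deposition inhibition.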
Ecoli rRNA inh – selective bacterial rRNA inhibition in E. coli; E. coli WT GFP vs humanized-ribosome RFP mutants, fluorescence, 24 h; active compounds read low; DMSO median 0, no signal -100; GFP signal change (wild-type ribosome), % (test concentration not listed); 350,000 compounds, 1.6% hits; AID 720706;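 active means significant combined selectivity score with lowered wild-type GFP, culture density cut under 30%, mutant RFP and density less affected; inactive means any of these conditions unmet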
HIV Env fusion – blocks HIV Env-driven cell-cell fusion; HeLa-JRFL Env/CEM21 cell fusion, luciferase; inhibition, % at 12.3 µM; 360,000 compounds, 1.1% hits; AID 651610;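 active means mean replicate inhibition score of at least 50 and every replicate individually at or above 50; inconclusive means only one of the two criteria met; inactive means mean below 50 and not all replicates reaching 50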;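 further: 0% = plate neutral controls and 100% = maraviroc near 300 nM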
Starred values were filed as active, the others as inactive; i = inactive; u = inconclusive; x = no result shown; [ ] = another dose, or the depositor's remark.

SMILES	S100A4 inh HTS	Vif inh	miR-122 sensor	FN deposition inh	Ecoli rRNA inh	HIV Env fusion
COc1ccc([C@@H]2CC=CC[C@H](C)Oc3ccccc3C(=O)N(C)[C@@H](C)C(=O)N2)c(OC)c1 (mixture of isomers)	x	x	x	-3	-3	x
O=C(C[C@H]1C[C@H]2c3cc(NC(=O)CC4CC4)ccc3O[C@H]2[C@@H](CO)O1)NCCc1ccccc1	-23	x	4[16.7 µM]	4	-2	-9[16.7 µM]
COc1ccccc1/C=C/C(=O)N1CCOCC1	x	-1	-5	-1	x	16
Cc1ccc(Cl)cc1N1CCN(S(=O)(=O)c2ccc3[nH]c(=O)ccc3c2)CC1	-5	9	x	-5	-5	-11
COc1ccc(C(=O)N[C@H](C(=O)Nc2nc3ccccc3[nH]2)C(C)C)cc1	29	-4	117*	-2	16	i
O=[N+]([O-])c1ccc(N2CCCCC2)nc1N1CCCCC1	4	1	x	-7	-40*	-1
CC(=O)NCc1ccc(C(=O)CCl)cc1	-25	-3	-8	-2	25	4
COc1ccccc1CNC(=O)C[C@H]1C[C@@H]2c3cc(NS(=O)(=O)c4ccc(F)cc4)ccc3O[C@@H]2[C@@H](CO)O1	-25	x	-5[16.7 µM]	x	-5	55*[16.7 µM]
COc1cc(CN2CC3(CN(C(C)=O)C3)c3c([nH]c4cc(OC)ccc34)[C@@H]2CO)cc(OC)c1	x	x	x	x	2	x
COc1ccc(CN(C)C(=O)CNC(=O)CNC(=O)c2ccc(Cl)cc2Cl)cc1F	3	-4	x	-5	3	0
C[C@H](CO)N1C[C@H](C)[C@H](CN(C)S(=O)(=O)c2cccs2)Oc2ccc(NC(=O)CCN3CCOCC3)cc2CC1=O	6	x	35[16.7 µM]	x	0	56*[16.7 µM]
C[C@@H]1CN([C@@H](C)CO)C(=O)c2cc(NC(=O)CCCN(C)C)ccc2O[C@@H](C)CCCCO[C@@H]1CN(C)C(=O)Nc1ccc2c(c1)OCO2	12	x	x	x	2	x
CCOc1cc(CNCc2ccncc2)cc(Br)c1OCc1ccc(F)cc1	x	-13	-11	-6	x	63*
CC[C@@]12C(=O)N(c3cccc(F)c3)C(=O)N1[C@H](c1ccc(Br)cc1)[C@@H]1C(=O)N(C(C)(C)C)C(=O)[C@@H]12	x	-4	-3	0	x	98*
CCCCn1c(NC(=O)c2ccc(Br)o2)c(S(=O)(=O)c2ccccc2)c2nc3ccccc3nc21	x	-6	165*	x	x	37
O=C(N/N=C/c1cccc(O)c1)c1ccc2c(c1)OCCO2	4	-4	-1	18	-21*	-132
O=C(N/N=C/c1c[nH]c2ccccc12)C1CC1(c1ccccc1)c1ccccc1 (stereo not given)	x	-4	2	-2	x	-28
Cc1ccccc1Nc1nnc(SCC2CCCCO2)s1 (stereo not given)	-4	10	-6	-2	-22*	-47
N#Cc1ccc(NC(=O)Nc2ccc(Oc3ccc(NC(=O)Nc4ccc(C#N)cc4)cc3)cc2)cc1	-6	-9	-30	-11	-28*	64*
O=C(Nc1ccc(F)cc1)NC1CCN(Cc2nnnn2Cc2ccco2)CC1	x	-5	-7	x	x	61*
O=[N+]([O-])c1ccc(Cl)c2cccnc12	0	x	x	-8	13	-9
O=C(C[C@@H]1C=C[C@H](NC(=O)c2cccnc2)[C@@H](CO)O1)NCc1ccncn1	-7	x	x	-5	4	x
CC1(C)CC(=O)C(C2C3=C(CC(C)(C)CC3=O)Oc3ccccc32)C(=O)C1 (stereo not given)	-9	-30	x	7	-22*	2
COc1ccc(NC(=O)N(C)C[C@@H]2Oc3ccc(NC(=O)C4CCCCC4)cc3CC(=O)N([C@@H](C)CO)C[C@H]2C)cc1	6	x	-5[16.7 µM]	-11	-1	17[16.7 µM]
CN1CC(=O)N2[C@H]3c4ccccc4OC[C@@H]3[C@H](c3ccccc3)[C@]2(C)C1=O	-5	1	10	6	2	-1
CC(=O)N(C)C[C@@H]1Oc2cc(-c3ccccc3F)ccc2S(=O)(=O)N([C@@H](C)CO)C[C@H]1C	-4	x	-7[16.7 µM]	0	-6	-26[16.7 µM]

Bioassay records from PubChem.
